Columns and labels:
[1] = tested on: Staphylococcus aureus; test: Antibacterial activity against Staphylococcus aureus assessed as inhibition of microbial growth incubated for 18 to 22 hrs by broth microdilution method; assay type: functional
Summary of the method: (§1)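 Broth microdilution in Mueller-Hinton II broth following NCCLS recommendations; compounds dissolved in DMSO.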

[2] = tested on: Staphylococcus warneri; test: Antibacterial activity against Staphylococcus warneri assessed as inhibition of microbial growth incubated for 18 to 22 hrs by broth microdilution method; assay type: functional; summary of the method: as §1
[3] = tested on: Enterococcus faecalis; test: Antibacterial activity against Streptococcus faecalis assessed as inhibition of microbial growth incubated for 18 to 22 hrs by broth microdilution method; assay type: functional; summary of the method: as §1
[4] = tested on: Escherichia coli; test: Antibacterial activity against Escherichia coli assessed as inhibition of microbial growth incubated for 18 to 22 hrs by broth microdilution method; assay type: functional; summary of the method: as §1
[5] = tested on: Proteus mirabilis; test: Antibacterial activity against Proteus mirabilis assessed as inhibition of microbial growth incubated for 18 to 22 hrs by broth microdilution method; assay type: functional; summary of the method: as §1
[6] = tested on: Enterobacter; test: Antibacterial activity against Enterobacter spp. assessed as inhibition of microbial growth incubated for 18 to 22 hrs by broth microdilution method; assay type: functional; summary of the method: as §1
[7] = tested on: Klebsiella oxytoca; test: Antibacterial activity against Klebsiella oxytoca assessed as inhibition of microbial growth incubated for 18 to 22 hrs by broth microdilution method; assay type: functional; summary of the method: as §1
[8] = tested on: Candida albicans; test: Antifungal activity against Candida albicans clinical isolates assessed as inhibition of microbial growth incubated for 24 hrs by broth microdilution method; assay type: functional
Summary of the method: (§2)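 Twenty-two clinical Candida isolates (8 C. albicans, 4 C. glabrata, 3 C. tropicalis, 3 C. krusei, 2 C. parapsilosis, 2 C. sake) were identified by colony morphology and biochemistry and subcultured at 35 °C for purity. Compounds were dissolved in DMSO and tested by broth microdilution in Sabouraud dextrose broth per NCCLS/CLSI/EUCAST guidance. Values are geometric mean MIC per species (µg/mL).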

[9] = tested on: Nakaseomyces glabratus; test: Antifungal activity against Candida glabrata clinical isolates assessed as inhibition of microbial growth incubated for 24 hrs by broth microdilution method; assay type: functional; summary of the method: as §2
[10] = tested on: Candida tropicalis; test: Antifungal activity against Candida tropicalis clinical isolates assessed as inhibition of microbial growth incubated for 24 hrs by broth microdilution method; assay type: functional; summary of the method: as §2
[11] = tested on: Pichia kudriavzevii; test: Antifungal activity against Candida krusei clinical isolates assessed as inhibition of microbial growth incubated for 24 hrs by broth microdilution method; assay type: functional; summary of the method: as §2
[12] = tested on: Candida parapsilosis; test: Antifungal activity against Candida parapsilosis clinical isolates assessed as inhibition of microbial growth incubated for 24 hrs by broth microdilution method; assay type: functional; conditions: Lodderomyces parapsilosis; summary of the method: as §2
[13] = tested on: [Candida] sake; test: Antifungal activity against Candida sake clinical isolates assessed as inhibition of microbial growth incubated for 24 hrs by broth microdilution method; assay type: functional; conditions: Fermentozyma sake; summary of the method: as §2
[14] = tested on: Streptococcus alpha-hemolyticus (Streptococcus sp.); test: Antibacterial activity against Streptococcus Streptococcus alpha hemolyticus assessed as inhibition of microbial growth incubated for 18 to 22 hrs by broth microdilution method

Structure (SMILES) | MIC [1] | MIC [2] | MIC [3] | MIC [4] | MIC [5] | MIC [6] | MIC [7] | MIC [8] | MIC [9] | MIC [10] | MIC [11] | MIC [12] | MIC [13] | MIC [14]
CC/C(C)=N\N=C1/NC(=O)CS1 | ≥ 256 mg/L | ≥ 256 mg/L | ≥ 256 mg/L | ≥ 256 mg/L | ≥ 256 mg/L | ≥ 256 mg/L | ≥ 256 mg/L | 8 mg/L | 2 mg/L | 2 mg/L | 2 mg/L | 2 mg/L | 2 mg/L | ≥ 256 mg/L
CC(C)=C/C(C)=N\N=C1/NC(=O)CS1 | ≥ 256 mg/L | ≥ 256 mg/L | ≥ 256 mg/L | ≥ 256 mg/L | ≥ 256 mg/L | ≥ 256 mg/L | ≥ 256 mg/L | 2 mg/L | 2 mg/L | 8 mg/L | 2 mg/L | 2 mg/L | 4 mg/L | ≥ 256 mg/L
C=CCC/C(C)=N\N=C1/NC(=O)CS1 | ≥ 256 mg/L | ≥ 256 mg/L | ≥ 256 mg/L | ≥ 256 mg/L | ≥ 256 mg/L | ≥ 256 mg/L | ≥ 256 mg/L | 2 mg/L | 2 mg/L | 2 mg/L | 2 mg/L | 2 mg/L | 4 mg/L | ≥ 256 mg/L
C/C(CC(C)C)=N/N=C1\NC(=O)CS1 | ≥ 256 mg/L | ≥ 256 mg/L | ≥ 256 mg/L | ≥ 256 mg/L | ≥ 256 mg/L | ≥ 256 mg/L | ≥ 256 mg/L | 2 mg/L | 2 mg/L | 2 mg/L | 2 mg/L | 2 mg/L | 2 mg/L | ≥ 256 mg/L
C/C(=N/N=C1/SCC(=O)N1Cc1ccccc1)c1cccc2ccccc12 | ≥ 256 mg/L | ≥ 256 mg/L | ≥ 256 mg/L | ≥ 256 mg/L | ≥ 256 mg/L | ≥ 256 mg/L | ≥ 256 mg/L | 4 mg/L | 4 mg/L | 32 mg/L | 16 mg/L | 16 mg/L | 4 mg/L | 
O=C1CS/C(=N/N=C\c2ccncc2)N1Cc1ccccc1 | ≥ 256 mg/L | ≥ 256 mg/L | ≥ 256 mg/L | ≥ 256 mg/L | ≥ 256 mg/L | ≥ 256 mg/L | ≥ 256 mg/L | 256 mg/L | 256 mg/L | 256 mg/L | 256 mg/L | 256 mg/L | 256 mg/L | 
C/C(=N/N=C1/SCC(=O)N1Cc1ccccc1)c1ccc2ccccc2c1 | ≥ 256 mg/L | ≥ 256 mg/L | ≥ 256 mg/L | ≥ 256 mg/L | ≥ 256 mg/L | ≥ 256 mg/L | ≥ 256 mg/L | 8 mg/L | 16 mg/L | 256 mg/L | 16 mg/L | 16 mg/L | 16 mg/L | 
CC(=O)c1ccc(/C(C)=N\N=C2\SCC(=O)N2Cc2ccccc2)cc1 | ≥ 256 mg/L | ≥ 256 mg/L | ≥ 256 mg/L | ≥ 256 mg/L | ≥ 256 mg/L | ≥ 256 mg/L | ≥ 256 mg/L | 8 mg/L | 2 mg/L | 32 mg/L | 8 mg/L | 32 mg/L | 8 mg/L | 
C/C(=N/N=C1/SCC(=O)N1Cc1ccccc1)c1ccc(/C(C)=N\N=C2\SCC(=O)N2Cc2ccccc2)cc1 | ≥ 256 mg/L | ≥ 256 mg/L | ≥ 256 mg/L | ≥ 256 mg/L | ≥ 256 mg/L | ≥ 256 mg/L | ≥ 256 mg/L | 8 mg/L | 2 mg/L | 32 mg/L | 8 mg/L | 32 mg/L | 8 mg/L | 
O=C1CS/C(=N/N=C\c2c[nH]c3ccccc23)N1Cc1ccccc1 | ≥ 256 mg/L | ≥ 256 mg/L | ≥ 256 mg/L | ≥ 256 mg/L | ≥ 256 mg/L | ≥ 256 mg/L | ≥ 256 mg/L | 256 mg/L | 16 mg/L | 256 mg/L | 2 mg/L | 16 mg/L | 16 mg/L | 
O=C1CS/C(=N/N=C\c2ccc3c(c2)OCO3)N1Cc1ccccc1 | ≥ 256 mg/L | ≥ 256 mg/L | ≥ 256 mg/L | ≥ 256 mg/L | ≥ 256 mg/L | ≥ 256 mg/L | ≥ 256 mg/L | 8 mg/L | 8 mg/L | 8 mg/L | 8 mg/L | 8 mg/L | 8 mg/L | 

From ChEMBL document CHEMBL4190362, “Synthesis, biological evaluation and quantitative structure-active relationships of 1,3-thiazolidin-4-one derivatives. A promising chemical scaffold endowed with high antifungal potency and low cytotoxicity” (Eur J Med Chem, 2017)
